In ChEMBL document CHEMBL4177743, “α-Methylation enhances the potency of isoprenoid triazole bisphosphonates as geranylgeranyl diphosphate synthase inhibitors” (Bioorg Med Chem, 2018):
The source made the active and inactive calls. No cut-off for these calls is given here.

What was measured:
[1] = biological target: T1, Geranylgeranyl pyrophosphate synthase (Homo sapiens) (UniProt O95749); assay: Inhibition of GGDPS in human […] cells assessed as increase in Rap1a level at 1 to 10 uM by Western blot analysis; type: cell-based
T1 sequence (whole entry): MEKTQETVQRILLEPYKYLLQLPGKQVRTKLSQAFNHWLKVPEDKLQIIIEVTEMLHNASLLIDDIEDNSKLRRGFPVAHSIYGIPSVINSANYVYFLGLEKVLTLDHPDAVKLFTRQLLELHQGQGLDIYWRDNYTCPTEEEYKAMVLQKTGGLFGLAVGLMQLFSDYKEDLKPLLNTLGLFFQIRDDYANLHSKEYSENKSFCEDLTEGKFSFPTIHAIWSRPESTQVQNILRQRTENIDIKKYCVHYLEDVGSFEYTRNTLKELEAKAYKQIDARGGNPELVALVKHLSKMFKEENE
Summary of the method: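 RPMI-8226 cells were treated for 48 h with varying compound concentrations or lovastatin (10 μM). RIPA lysates containing protease and phosphatase inhibitors were protein-equalized by BCA, then run on SDS-PAGE and transferred to PVDF. Blots were probed with an antibody detecting only unmodified (non-geranylgeranylated) Rap1a, with β-tubulin as loading control, and developed by HRP secondary and ECL.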

Homo sapiens = species on record: Homo sapiens; assay: Selectivity ratio of IC50 for recombinant FDPS (unknown origin) to IC50 for recombinant GGDPS (unknown origin)
Summary of the method: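 Ratio of FDPS IC50 to GGDPS IC50. Both enzymes were recombinant: FDPS from an academic source, GGDPS commercial. Each IC50 came from duplicate wells at multiple concentrations in three independent experiments. Positive controls were zoledronic acid for FDPS and digeranyl bisphosphate for GGDPS.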

[2] = biological target: T2, Geranylgeranyl pyrophosphate synthase (Homo sapiens, UniProt O95749); assay: Inhibition of recombinant GGDPS (unknown origin) using FPP as substrate pretreated for 10 mins followed by substrate addition measured after 30 mins in presence of [14C]-IPP by liquid scintillation counting method
T2 sequence (O95749 whole entry): T1 sequence (whole entry)
Summary of the method: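 Commercial recombinant GGDPS was used, following a previously described protocol. Each compound was run in duplicate at several concentrations across three independent experiments, and IC50 was reported with digeranyl bisphosphate as the positive control in every run.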

[3] = biological target: T3, Farnesyl pyrophosphate synthase (Homo sapiens, UniProt P14324); assay: Inhibition of recombinant FDPS (unknown origin) using GPP as substrate pretreated for 10 mins followed by substrate addition measured after 30 mins in presence of [14C]-IPP by liquid scintillation counting method
T3 sequence (P14324 whole entry): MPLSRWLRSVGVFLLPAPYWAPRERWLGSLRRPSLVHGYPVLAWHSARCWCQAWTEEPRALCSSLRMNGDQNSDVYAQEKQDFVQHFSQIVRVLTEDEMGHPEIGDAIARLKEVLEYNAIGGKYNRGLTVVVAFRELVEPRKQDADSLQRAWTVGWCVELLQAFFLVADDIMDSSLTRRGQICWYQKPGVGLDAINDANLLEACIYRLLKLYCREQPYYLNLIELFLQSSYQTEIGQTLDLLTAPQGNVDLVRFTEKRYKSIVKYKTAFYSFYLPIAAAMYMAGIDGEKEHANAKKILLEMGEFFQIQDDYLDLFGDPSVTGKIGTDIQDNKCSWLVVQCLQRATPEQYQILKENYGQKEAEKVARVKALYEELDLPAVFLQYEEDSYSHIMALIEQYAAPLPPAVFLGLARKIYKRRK
Summary of the method: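 Recombinant FDPS was a gift from an academic laboratory. Each compound was tested in duplicate at multiple concentrations across three independent experiments to obtain IC50, with zoledronic acid as positive control in every run.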

[4] = biological target: T1, Geranylgeranyl pyrophosphate synthase (Homo sapiens); assay: Inhibition of GGDPS in human […] cells assessed as decrease in Rab GTPase geranylgeranylation by measuring accumulation of intracellular lambda light chain after 48 hrs by ELISA; type: cell-based
Summary of the method: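 RPMI-8226 myeloma cells were exposed for 48 h to a range of test concentrations, with lovastatin (10 μM) as positive control. Whole-cell lysates were made in RIPA buffer with protease and phosphatase inhibitors. Intracellular lambda light chain was quantified by human lambda ELISA and normalized to BCA total protein. Data are % of control, mean + SD, n=3; unpaired two-tailed t-test, p < 0.05.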

[5] = biological target: T1, Geranylgeranyl pyrophosphate synthase (Homo sapiens); settings: 50 to 1000 nM
[6] = biological target: T1, Geranylgeranyl pyrophosphate synthase (Homo sapiens); settings: 50 to 1000 nM; remark: listed apart in the source

MEC [1]	Ratio IC50 (Homo sapiens)	IC50 [2]	IC50 [3]	MEC [4]	inhibition [5]	inhibition [6]	SMILES
0.1 µM	> 108	0.92 µM	> 100 µM	0.1 µM	–	–	CC(C)=CCC/C(C)=C\Cn1cc(CC(C)(P(=O)(O)O)P(=O)(O)O)nn1
0.1 µM	49	1.27 µM	62.2 µM	0.1 µM	–	–	CC(C)=CCCC(C)=CCn1cc(CC(C)(P(=O)(O)O)P(=O)(O)O)nn1 (mixture of isomers)
5 µM	3.5	20.5 µM	71.4 µM	5 µM	–	–	CC(C)=CCC/C(C)=C/Cn1cc(CC(C)(P(=O)(O)O)P(=O)(O)O)nn1
2.5 µM	16	5.85 µM	94.3 µM	2.5 µM	–	–	CCC(Cc1cn(CC=C(C)CCC=C(C)C)nn1)(P(=O)(O)O)P(=O)(O)O

More lines, now with the values behind:

SMILES	MEC [1]	Ratio IC50 (Homo sapiens)	IC50 [2]	IC50 [3]	MEC [4]	inhibition [5]	inhibition [6]
CC(C)=CCC/C(C)=C/CCn1cc(CC(C)(P(=O)(O)O)P(=O)(O)O)nn1 [listing 1 of 2 here]	0.02 µM	345	–	–	0.02 µM	–	–
CC(C)=CCC/C(C)=C/CCn1cc(CC(C)(P(=O)(O)O)P(=O)(O)O)nn1 (mixture of isomers) [listing 1 of 2 here]	–	–	0.1 µM	24.1 µM	–	–	–
CC(C)=CCC/C(C)=C\CCn1cc(CC(C)(P(=O)(O)O)P(=O)(O)O)nn1	0.025 µM	693	–	59.6 µM	0.025 µM	–	–
CC(C)=CCC/C(C)=C/CCn1cc(CC(C)(P(=O)(O)O)P(=O)(O)O)nn1 (mixture of isomers) [listing 2 of 2 here]	0.03 µM	241	–	–	0.03 µM	–	–
CC(C)=CCCC(C)=CCn1cc(CC(P(=O)(O)O)P(=O)(O)O)nn1 (mixture of isomers)	–	–	–	–	–	Active	Active
CC(C)=CCC/C(C)=C/CCn1cc(CC(C)(P(=O)(O)O)P(=O)(O)O)nn1 [listing 2 of 2 here]	–	–	–	43.1 µM	–	–	–
